From ChEMBL document CHEMBL1139347, “Total synthesis and cytoprotective properties of dykellic acid” (J Med Chem, 2009)
Blank lines part the entries; values can stand above or below the compound they belong to. Calls of active or inactive are those of the source. The rule behind the calls is not given here.

Assays:
U-937 [1] = experiment: Cytoprotective activity against 1.5 uM etoposide-induced cell death in human U937 cells pretreated for 5 hrs measured after 24 hrs by cell flow cytometry using propidium iodide staining relative to control; assay type: functional, cell-based
Procedure, shortened: (§1)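 U-937 suspension cells preincubated 5 h across a concentration range, then challenged with etoposide (final 1.5 µM) or rotenone (final 5 µM). Death scored 24 h later by propidium iodide staining and flow cytometry. Percent protection derived from live-cell fraction relative to vehicle-only and toxin-only controls. SDM from n = 3, each run in triplicate.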

U-937 [2] = experiment: Antiapoptotic activity in human U937 cells assessed as reduction of 1.5 uM etoposide-induced caspase-3/7 like activity pretreated for 5 hrs measured after 24 hrs relative to control; assay type: functional, cell-based
Procedure, shortened: (§2)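 U-937 cells pretreated 5 h with Z-VAD-fmk (100 nM) or a range of test concentrations, then etoposide added (final 1.5 µM) for 24 h. Cells moved to caspase assay buffer, lysed, and given Ac-DEVD-pNA (final 200 µM). pNA release per minute read at 405 nm. DMSO 1% in all wells. Vehicle+etoposide set to 1.0, vehicle alone set to 0. Triplicate, representative of three experiments.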

Caspase-8 (Homo sapiens) = Caspase-8 (Homo sapiens) (UniProt Q14790); experiment: Inhibition of recombinant caspase 8 activity expressed in Escherichia coli BL21 (DE3) assessed as p-nitroaniline release using Ac-IETD-pNA substrate up to 100 uM
Chain of Caspase-8 (Homo sapiens) (Q14790 217-374 limits assumed): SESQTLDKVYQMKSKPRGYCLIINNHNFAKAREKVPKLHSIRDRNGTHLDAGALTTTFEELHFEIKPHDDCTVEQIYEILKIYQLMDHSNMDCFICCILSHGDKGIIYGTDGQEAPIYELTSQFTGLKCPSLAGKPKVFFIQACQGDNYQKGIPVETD
Chain of Caspase-8 (Homo sapiens) (Q14790 385-479 limits assumed): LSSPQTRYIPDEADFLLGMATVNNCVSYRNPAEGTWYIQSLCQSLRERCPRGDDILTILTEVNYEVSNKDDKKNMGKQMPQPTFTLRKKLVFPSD
Procedure, shortened: (§3)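 Recombinant purified caspase-3, -6, -7 and -8 were run as full Michaelis-Menten curves (velocity vs substrate concentration) at several test concentrations up to 100 µM. Hydrolytic pNA release was followed from enzyme-specific tetrapeptide substrates: Ac-DEVD-pNA for caspase-3 and -7, Ac-VEID-pNA for caspase-6, Ac-IETD-pNA for caspase-8. Kinetics given as kcat/KM.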

Caspase-7 (Homo sapiens) = biological target: T1, Caspase-7 (Homo sapiens) (UniProt P55210); experiment: Inhibition of recombinant caspase 7 activity expressed in Escherichia coli BL21 (DE3) assessed as p-nitroaniline release using Ac-DEVD-pNA substrate up to 100 uM; procedure, shortened: as §3
T1 sequence (whole entry): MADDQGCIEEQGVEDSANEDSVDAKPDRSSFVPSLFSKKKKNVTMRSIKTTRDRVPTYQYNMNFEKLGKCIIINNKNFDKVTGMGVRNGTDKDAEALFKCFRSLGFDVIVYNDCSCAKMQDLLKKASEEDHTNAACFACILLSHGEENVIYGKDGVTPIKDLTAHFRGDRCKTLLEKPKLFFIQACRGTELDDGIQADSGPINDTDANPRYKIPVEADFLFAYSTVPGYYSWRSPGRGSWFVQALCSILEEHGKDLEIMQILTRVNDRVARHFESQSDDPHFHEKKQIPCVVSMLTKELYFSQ

Caspase-3 (Homo sapiens) = biological target: T2, Caspase-3 (Homo sapiens) (UniProt P42574); experiment: Inhibition of recombinant caspase 3 activity expressed in Escherichia coli BL21 (DE3) assessed as p-nitroaniline release using Ac-DEVD-pNA substrate up to 100 uM; procedure, shortened: as §3
T2 sequence (whole entry): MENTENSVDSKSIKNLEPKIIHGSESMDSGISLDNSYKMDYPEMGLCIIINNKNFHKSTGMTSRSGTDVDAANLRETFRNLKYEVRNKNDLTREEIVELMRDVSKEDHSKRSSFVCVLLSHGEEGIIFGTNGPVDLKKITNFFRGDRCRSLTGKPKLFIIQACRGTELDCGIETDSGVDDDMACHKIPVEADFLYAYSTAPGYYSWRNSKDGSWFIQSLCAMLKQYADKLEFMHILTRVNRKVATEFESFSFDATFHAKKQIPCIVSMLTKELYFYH

U-937 [3] = experiment: Cytoprotective activity against 50 uM H2O2-induced cell death in human U937 cells pretreated for 5 hrs measured after 24 hrs by cell flow cytometry using propidium iodide staining relative to control; assay type: functional, cell-based
Procedure, shortened: (§4)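 Protection of U-937 cells against H2O2 or MNNG: 5 h preincubation with a range of concentrations before toxin addition, then viability measured after 24 h by propidium iodide staining and flow cytometry. Reported as percent protection versus vehicle-only and toxin-only control cells.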

Caspase-6 (Homo sapiens) = biological target: T3, Caspase-6 (Homo sapiens) (UniProt P55212); experiment: Inhibition of recombinant caspase 6 activity expressed in Escherichia coli BL21 (DE3) assessed as p-nitroaniline release using Ac-VEID-pNA substrate up to 100 uM; procedure, shortened: as §3
T3 sequence (whole entry): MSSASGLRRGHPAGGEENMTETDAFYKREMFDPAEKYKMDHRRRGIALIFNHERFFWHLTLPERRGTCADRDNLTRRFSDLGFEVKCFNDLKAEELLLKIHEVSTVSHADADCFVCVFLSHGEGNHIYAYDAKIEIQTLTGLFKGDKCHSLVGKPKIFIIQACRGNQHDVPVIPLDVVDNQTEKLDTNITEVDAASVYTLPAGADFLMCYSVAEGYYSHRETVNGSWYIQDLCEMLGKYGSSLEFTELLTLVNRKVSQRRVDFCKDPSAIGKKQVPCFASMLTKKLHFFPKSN

U-937 [4] = experiment: Cytoprotective activity against 50 uM N-methyl-N'-nitro-N-nitrosoguanidine-induced cell death in human U937 cells pretreated for 5 hrs measured after 24 hrs by cell flow cytometry using propidium iodide staining relative to control; assay type: functional, cell-based; procedure, shortened: as §4
U-937 [5] = experiment: Cytoprotective activity against 20 uM rotenone-induced intracellular ROS production in human U937 cells at 100 uM pretreated for 5 hrs by 2,7-dichlorodihydrofluorescein dye reduction assay; assay type: functional, cell-based
Procedure, shortened: (§5)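 U-937 cells exposed 5 h to a range of test concentrations or α-tocopherol (100 µM), then rotenone added (final 20 µM). After 40 min, dichlorodihydrofluorescein diacetate (peroxides) or dihydroethidium (superoxide, forming ethidium) added, and cellular fluorescence read by flow cytometry. Compared with vehicle+rotenone control. SDM from n = 3, each in triplicate.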

U-937 [6] = experiment: Antiapoptotic activity in human U937 cells assessed as reduction of 1.5 uM etoposide-induced caspase-3/7 like activity at 100 nM pretreated for 5 hrs measured after 24 hrs relative to control; assay type: functional, cell-based; procedure, shortened: as §2
U-937 [7] = experiment: Cytoprotective activity against 20 uM rotenone-induced intracellular ROS production in human U937 cells at 100 uM pretreated for 5 hrs by dihydroethidium dye reduction assay; assay type: functional, cell-based; procedure, shortened: as §5
U-937 [8] = experiment: Cytoprotective activity against 5 uM rotenone-induced cell death in human U937 cells pretreated for 5 hrs measured after 24 hrs by cell flow cytometry using propidium iodide staining relative to control; assay type: functional, cell-based; procedure, shortened: as §1

Structure (SMILES): C=C1C=C(CCC(=O)OC)C(=O)OC1/C=C/C=C/C (centres undefined)
Activity (U-937 [1]): inactive

Structure (SMILES): C=C1C=CC(=O)OC1/C=C/CCC (centres undefined)
Activity (U-937 [1]): inactive

Structure (SMILES): C=C1C=C(CCC(=O)OC)C(=O)OC1CCCCC (centres undefined)
Activity (U-937 [1]): inactive

Structure (SMILES): C=C1C=C(CCC(=O)O)C(=O)OC1/C=C/C=CC (centres undefined)
Activity (U-937 [1]): Active

Activity (Caspase-8 (Homo sapiens)): inactive
Activity (Caspase-7 (Homo sapiens)): inactive
Activity (Caspase-3 (Homo sapiens)): inactive
Activity (Caspase-6 (Homo sapiens)): inactive
Structure (SMILES): C=C1C=C(CCC(=O)O)C(=O)OC1/C=C/C=C/C (centres undefined)
Activity (U-937 [2]): Active
Activity (U-937 [3]): inactive
Activity (U-937 [4]): Dose-dependent effect
Activity (U-937 [5]): inactive
Activity (U-937 [6]): inactive
Activity (U-937 [7]): inactive
Activity (U-937 [8]): Dose-dependent effect

Structure (SMILES): Cc1c(C)c2c(c(C)c1O)CC[C@@](C)(CCC[C@H](C)CCC[C@H](C)CCCC(C)C)O2
Activity (U-937 [5]): Active
Activity (U-937 [7]): Active

Structure (SMILES): C=C1C=CC(=O)OC1/C=C/C=C/C (centres undefined)
Activity (U-937 [1]): inactive

Structure (SMILES): C=C1C=CC(=O)OC1CCCCC (centres undefined)
Activity (U-937 [1]): inactive
